Source: PubChem (Broad Institute)
A selection: hits, their analogues and other compounds. The true share with any hit is near 1.5%.
RAD54 inh = inhibitors of human RAD54 branch migration, primary screen, biochemical, fluorescence, single point. RAD54 Holliday junction branch migration, FAM/BHQ fluorescence. 360,000 tested, 0.14% active. DNA repair and recombination protein RAD54-like (Homo sapiens), Q92698. inhibition, % at 10.4 µM;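 active = mean normalized replicate activity at least 40 and at least half of replicates scoring 40 or more; inconclusive = only one of the two criteria met; inactive = mean below 40 and under half of replicates reaching 40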;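 also: inhibitors cause a drop in the FAM fluorescence signal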
dFosB activator = activators of delta FosB homodimer, primary screen, biochemical, fluorescence polarization, TAMRA-CDK5 oligo, single point; 340,000 tested, 0.99% active; activation, % at 25 µM; Protein FosB (Mus musculus), P13346; purified delta FosB; percent of positive-control signal above neutral wells; AID 493131, 2011;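 active = mean activation above about 17%, with every replicate also reaching it, limit read from the data, passing the limit was not always enough; inconclusive = only one of the two conditions met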
RAD52 inh = RAD52 DNA annealing inhibitors, primary screen, biochemical, FRET, single point, set 2. 360,000 tested, 0.46% active. inhibition, % at 18.7 µM. recombinant RAD52 DNA annealing, FRET fluorescence;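 active = every replicate showing at least 50% inhibition; inconclusive = mean inhibition at least 50% but not in every replicate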
Target sequence (P43351 whole entry, looked up): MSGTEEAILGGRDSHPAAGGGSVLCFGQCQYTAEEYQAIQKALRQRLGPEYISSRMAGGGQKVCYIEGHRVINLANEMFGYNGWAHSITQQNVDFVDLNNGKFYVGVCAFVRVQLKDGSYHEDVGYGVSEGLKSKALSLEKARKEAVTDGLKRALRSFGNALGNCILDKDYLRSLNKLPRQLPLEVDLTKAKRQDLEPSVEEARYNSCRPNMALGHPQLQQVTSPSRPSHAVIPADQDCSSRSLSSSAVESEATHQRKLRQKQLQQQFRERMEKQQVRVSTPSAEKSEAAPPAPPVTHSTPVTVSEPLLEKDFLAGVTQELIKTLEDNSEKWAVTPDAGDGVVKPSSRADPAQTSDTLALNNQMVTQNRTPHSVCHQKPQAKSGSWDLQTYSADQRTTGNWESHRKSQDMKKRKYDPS
S100A4 inh HTS = inhibitors of S100A4-myosin IIA peptide binding, primary screen, biochemical, fluorescence polarization, TAMRA-MyoIIA peptide; Protein S100-A4 (Homo sapiens), P26447; 360,000 tested, 0.14% active; AID 652163, 2013; inhibition, % at 10.7 µM;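 active = mean inhibition of at least 70% across replicates, with every replicate also reaching that level; inconclusive = mean inhibition reaches 70% but some replicates fall short; inactive = mean inhibition below 70%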
Target sequence (P26447 whole entry, looked up): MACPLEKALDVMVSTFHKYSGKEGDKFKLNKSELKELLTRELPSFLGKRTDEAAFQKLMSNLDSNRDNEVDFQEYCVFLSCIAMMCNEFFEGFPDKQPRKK
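Assay system: human S100A4 monomer with TAMRA-labelled myosin IIA peptide / Buffer or medium: Calcium-containing HEPES buffer, pH 7.2 / Reagent: TAMRA-labelled myosin IIA heavy-chain peptide probe, 5 nM / Compound: one dose per compound / Timing: polarization read 5 min after assay mix addition, stable 5–60 min / Benchmarks: neutral control DMSO, positive control TFP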
MLL AF4-AF9 inh = inhibitors of AF4 peptide binding to AF9, primary screen, biochemical, AlphaScreen, biotin-AF4 peptide, FLAG-AF9, single point; Protein AF-9 (Homo sapiens), P42568; inhibition, % at 10 µM; 350,000 tested, 0.47% active; AID 651704, 2012;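 active = every replicate reaching a set inhibition limit, whatever the replicate mean, cut at about 25% in these data; inconclusive = mean inhibition reaches that limit but some replicates miss it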
Numbers stand for hits; . = inactive; ? = inconclusive; / = no result given.

SMILES | RAD54 inh | dFosB activator | RAD52 inh | S100A4 inh HTS | MLL AF4-AF9 inh
Cc1ccc(S(=O)(=O)N(C)C[C@H]2OCCCC[C@H](C)Oc3ccc(NS(=O)(=O)c4ccccc4)cc3C(=O)N([C@H](C)CO)C[C@@H]2C)cc1 | . | / | . | 97.1 | .
Cc1ccc(S(=O)(=O)N2C[C@@H](O)COC[C@@H]3O[C@@H](CC(=O)NCC4CCCCC4)CC[C@H]32)cc1 | . | / | 60.0 | . | .
COc1ccc(S(=O)(=O)Nc2cccc3c2O[C@@H](CN(C)S(=O)(=O)c2ccc(OC)cc2)[C@H](C)CN([C@H](C)CO)C3=O)cc1 | / | / | / | . | .
O=C(C[n+]1ccc(CCSc2ccc(F)cc2)cc1)c1ccccc1 | 86.6 | 85.3 | / | / | /
COc1ccc(S(=O)(=O)NCC2CCCN(Cc3cccc(C(C)=O)c3)C2)cc1 (stereo unspecified) | . | . | . | 87.3 | .
Cc1ccc(-c2ccc3c(c2)O[C@@H](CN(C)C(=O)CN(C)C)[C@@H](C)CN([C@H](C)CO)S3(=O)=O)cc1 | . | / | 58 | . | .
O=C(CC1CC1)N[C@H]1C[C@@H]2O[C@H](CO)CC[C@@H]2O[C@@H]1CCc1ccc(C#Cc2ccccc2)cc1 | / | / | . | . | .
C[C@H]1CN([C@@H](C)CO)C(=O)Cc2cc(N(C)C)ccc2O[C@H]1CN(C)Cc1ccc(Oc2ccccc2)cc1 | . | / | . | . | 48
CO[C@H]1CN(C)C(=O)c2cc(NC(=O)Nc3cccc(F)c3)ccc2OC[C@H](C)N(C(C)=O)C[C@@H]1C | . | / | . | . | .
CN1CCN(CC(O)COC(c2ccc(Cl)cc2)c2ccc(Cl)cc2)CC1 (stereo unspecified) | . | 22 | . | . | .
Cc1noc(C)c1NC(=O)Nc1cccc2c1O[C@H](CN(C)S(=O)(=O)c1cn(C)cn1)[C@H](C)CN([C@H](C)CO)C2=O | . | / | . | . | .
COCc1cn(CC[C@@H]2CC[C@H](NC(=O)Nc3ccc(C(F)(F)F)cc3)[C@H](CO)O2)nn1 | . | / | . | . | .
Cc1nc(NC2=NCN(CCCN3CCOCC3)CN2)nc2c(C)cccc12 | 81 | 32 | / | / | /
C[C@@H]1CN([C@H](C)CO)C(=O)c2c(c3ccccc3n2C)-c2ccccc2CO[C@@H]1CN(C)C(=O)CCN(C)C | / | / | . | . | .
CCn1cc(C(=O)NCCCN(C)C)c(=O)c2cc(F)c(N3CCN(C)CC3)cc21 | . | . | . | . | /
COc1ccc(NC(=O)NNC(=O)COc2ccc3cc(Br)ccc3c2)c(OC)c1 | . | 82 | . | . | .
Cc1ccc(S(=O)(=O)N/N=C/c2cc(Br)ccc2O)cc1 | . | . | . | . | 30.3
Cc1ccccc1OCC(=O)Nc1ccc(S(=O)(=O)N2CCCC2)cc1 | . | . | . | 114 | .
CCOc1ccc(/C=N/NC(=O)c2ccccc2C)cc1CN1CC2CC(C1)c1cccc(=O)n1C2 (stereo unspecified) | . | . | . | 94 | /
O=C(C[C@H]1CC[C@@H]2NC[C@H](O)COC[C@H]2O1)Nc1ccccc1 | . | / | . | . | .
COc1ccc(NS(=O)(=O)c2cc(NC(=O)c3cc(F)c(F)cc3Cl)ccc2N2CCOCC2)cc1 | . | 21 | . | . | .
COC(=O)c1ccc(N2CCc3ccccc32)c([N+](=O)[O-])c1 | . | . | . | . | 33
CN(C)CCCNC(=O)C[C@H]1C=C[C@@H](NC(=O)c2ccccc2F)[C@H](CO)O1 | . | / | . | . | .
COc1cccc(NC(=O)N2C[C@H](O)COC[C@@H]3O[C@@H](CC(=O)NC4CCCC4)CC[C@H]32)c1 | . | / | . | . | .
C[C@H]1CN([C@@H](C)CO)C(=O)Cc2cc(N(C)C)ccc2O[C@@H]1CN(C)Cc1ccc(Oc2ccccc2)cc1 | . | / | . | . | 26
SMILES | RAD54 inh | dFosB activator | RAD52 inh | S100A4 inh HTS | MLL AF4-AF9 inh
COc1ccc(S(=O)(=O)Nc2ccc3c(c2)C(=O)N([C@H](C)CO)C[C@H](C)[C@H](CN(C)Cc2ccc4c(c2)OCO4)OCCCC[C@H](C)O3)cc1 | . | / | . | . | .
COc1ccc2c3c([nH]c2c1)[C@H](CO)N(Cc1cc(F)ccc1F)CC31CCN(C(=O)C2CCC2)CC1 | / | / | . | . | .
COCC(=O)N1C[C@@H]2[C@H](c3ccccc31)[C@@H](CO)N2C(=O)C1CCOCC1 | . | / | / | / | /
COc1ccc(CN(C)C[C@H]2OCCCC[C@H](C)Oc3ccc(N(C)C)cc3C(=O)N([C@@H](C)CO)C[C@@H]2C)cc1 | . | / | . | . | .
O=C(NC1CCCC1)c1ccc(Cn2c(=O)[nH]c3ccsc3c2=O)cc1 | / | . | . | . | .
C[C@@H]1CCCCO[C@H](CN(C)S(=O)(=O)c2ccc(Cl)cc2)[C@@H](C)CN([C@@H](C)CO)C(=O)c2cc(NS(=O)(=O)c3ccc(F)cc3)ccc2O1 | . | / | . | 120.2 | ?
CN1c2ccc(C3=CCCCC3)cc2[C@H]2[C@H](CCN2C(=O)C2CCCCC2)[C@@H]1CO | / | / | . | . | 30.4
Oc1ccc(/C=N/Nc2ccnc3cc(Cl)ccc23)c(O)c1O | . | 19 | . | . | .
Cc1ccc(NC(=O)Cn2nnc(C(=O)NCc3ccc4c(c3)OCO4)c2N)cc1 | . | . | . | . | .
CN(CC(=O)Nc1ccc(Cl)c(C(F)(F)F)c1)C(=O)c1cc(=O)[nH]c2ccccc12 | . | . | . | . | .
Oc1ccc(N=Nc2ccc3ccccc3c2)cc1 | . | . | . | . | 26
C[C@H](CO)N1C[C@H](C)[C@H](CN(C)S(=O)(=O)c2cn(C)cn2)Oc2ccc(NC(=O)Cc3cn(C)c4ccccc34)cc2C1=O | . | / | . | . | .
COc1ccc(Cl)c2sc(N(Cc3cccnc3)C(C)=O)nc12 | . | . | . | . | .
N=C(N)c1ccc(N)cc1 | . | . | 100 | . | .
C[C@H]1CN([C@@H](C)CO)C(=O)c2c(c3ccccc3n2C)-c2ccccc2CO[C@@H]1CN(C)C(=O)CCN(C)C | . | / | 59 | . | .
CN1CCN(c2ccccc2NC(=O)c2ccc(N3CCCCC3)c([N+](=O)[O-])c2)CC1 | . | . | . | . | 27
COc1cc(/C=C2\SC(N)=NC2=O)ccc1OCC(=O)Nc1ccc(C)cc1 | / | 79 | / | / | /
COc1ccc(S(=O)(=O)Nc2ccc3c(c2)C(=O)N([C@H](C)CO)C[C@@H](C)[C@H](CN(C)C(=O)C2CCCCC2)OCCCC[C@H](C)O3)cc1 | . | / | . | . | .
COc1cc(-c2nc(-c3ccc(NC(=O)c4ccc(Br)o4)cc3)no2)cc(OC)c1OC | . | 49 | / | / | /
CCN=C1NC(c2ccccc2)C(C(=O)OC)=C(C)N1Cc1ccc(C(F)(F)F)cc1 (stereo unspecified) | / | / | . | . | /
COc1ccccc1-c1nc2cc3ccccc3cc2nc1-c1ccccc1 | / | . | . | . | 26
CN1CCN(c2ccccc2NC(=O)c2ccc(N3CCOCC3)c([N+](=O)[O-])c2)CC1 | . | . | . | . | .
COc1cccc(CN2CC3(C2)CN(C(=O)C2CC2)[C@H](CO)c2c3c3ccc(OC)cc3n2C)c1 | / | / | / | / | 27
COc1ccccc1CNC(=O)COC(=O)c1cccnc1SCC(=O)NCc1ccccc1OC | . | 41 | . | . | .
CC1CCN(CCCNC(=O)c2cc3c(s2)-c2ccccc2OC3)CC1 | . | . | . | . | .
O=c1[nH]c2ccc(Br)cc2c(-c2ccccc2)c1CN1CCOCC1 | . | . | . | . | .
